The target of assay [1] is Prostacyclin receptor (Homo sapiens, UniProt P43119). The experiment in a line: Displacement of [3H]-Iloprost from human IP receptor expressed in CHO cells after 30 mins by liquid scintillation counting. It counts as cell-based. Put shortly:
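Membranes from CHO cells expressing hIP were incubated with 5.0 nM [³H]Iloprost and compounds at various concentrations. Buffer was 50 mM Tris–HCl pH 7.5 with 1 mM EDTA and 10 mM MgCl₂, for 30 min at room temperature. Samples were filtered on GF/B, washed with 10 mM Tris–HCl/100 mM NaCl pH 7.5, dried 60 min at 60 °C and scintillation counted.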

Assay [2] concerns the target T1, Prostaglandin E2 receptor EP1 subtype (Mus musculus, UniProt P35375).
T1 sequence (P35375 whole entry): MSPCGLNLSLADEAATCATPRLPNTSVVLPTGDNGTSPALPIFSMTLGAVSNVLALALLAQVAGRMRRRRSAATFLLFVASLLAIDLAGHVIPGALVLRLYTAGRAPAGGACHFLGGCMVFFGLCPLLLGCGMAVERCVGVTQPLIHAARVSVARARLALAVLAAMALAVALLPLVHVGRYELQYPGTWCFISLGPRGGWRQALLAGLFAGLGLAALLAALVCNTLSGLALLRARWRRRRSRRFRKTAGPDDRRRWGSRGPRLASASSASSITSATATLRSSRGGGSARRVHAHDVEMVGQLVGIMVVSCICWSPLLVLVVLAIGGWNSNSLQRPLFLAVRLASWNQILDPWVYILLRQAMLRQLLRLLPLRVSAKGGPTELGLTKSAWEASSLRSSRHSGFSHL
Briefly: Displacement of [3H]-PGE2 from mouse EP1 receptor expressed in CHO cells after 20 mins by liquid scintillation counting. It counts as cell-based. Put shortly: (§1)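 Membranes from CHO cells stably expressing mEP1, mEP2, mEP3a, mEP4 or mFP were used. The radioligand was 2.5 nM [³H]PGE₂ for EP receptors and 2.5 nM [³H]PGF2α for FP. Buffer was 10 mM KH₂PO₄–KOH pH 6.0 with 1 mM EDTA, 10 mM MgCl₂ and 100 mM NaCl. Incubation was at room temperature, 20 min for mEP1 and 60 min for the others. Samples were filtered on GF/B, washed with phosphate/NaCl pH 6.0, dried 60 min at 60 °C and scintillation counted.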

Assay [3] concerns the target T2, Prostaglandin D2 receptor (Mus musculus, UniProt P70263).
T2 sequence (P70263 whole entry): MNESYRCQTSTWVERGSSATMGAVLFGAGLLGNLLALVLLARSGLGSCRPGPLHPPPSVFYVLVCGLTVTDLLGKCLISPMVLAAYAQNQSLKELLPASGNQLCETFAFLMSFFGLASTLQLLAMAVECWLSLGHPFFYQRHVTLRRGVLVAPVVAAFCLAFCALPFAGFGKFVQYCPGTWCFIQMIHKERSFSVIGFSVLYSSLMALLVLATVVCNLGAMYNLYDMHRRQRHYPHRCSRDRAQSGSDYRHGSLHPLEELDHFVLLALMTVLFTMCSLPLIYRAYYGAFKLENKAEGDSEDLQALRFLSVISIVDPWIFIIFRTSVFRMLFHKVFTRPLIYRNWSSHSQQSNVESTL
Briefly: Antagonist activity at mouse DP receptor expressed in CHO cells assessed as inhibition of PGD2-induced cAMP accumulation after 10 mins by enzyme immunoassay in the presence of 0.1% BSA. The assay is classed as functional, cell-based. Put shortly: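 CHO cells stably expressing mDP were seeded at 1 × 10⁵ cells/well and grown 2 days. They were preincubated about 10 min at 37 °C in MEM with Diclofenac, then given assay medium (MEM, 0.1% BSA, 1 mM IBMX, Diclofenac). Test compound at various concentrations plus 10 nM PGD₂ was added for 10 min at 37 °C. The reaction was stopped with ice-cold 10% TCA and TCA was extracted. cAMP was measured by EIA. IC50 came from cAMP relative to the PGD₂-only maximum.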

The target in assay [4] is T3, Prostaglandin E2 receptor EP3 subtype (Mus musculus, UniProt P30557).
T3 sequence (P30557 whole entry): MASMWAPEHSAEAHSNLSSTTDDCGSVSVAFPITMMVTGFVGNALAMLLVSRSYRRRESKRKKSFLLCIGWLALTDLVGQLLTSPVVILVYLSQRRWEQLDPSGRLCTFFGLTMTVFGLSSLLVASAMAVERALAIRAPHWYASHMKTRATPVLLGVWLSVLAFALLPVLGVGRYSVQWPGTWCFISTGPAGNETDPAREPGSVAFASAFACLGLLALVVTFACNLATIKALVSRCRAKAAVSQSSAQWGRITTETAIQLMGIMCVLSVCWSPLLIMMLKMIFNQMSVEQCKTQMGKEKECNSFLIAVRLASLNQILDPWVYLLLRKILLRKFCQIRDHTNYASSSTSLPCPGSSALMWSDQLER
Briefly: Displacement of [3H]-PGE2 from mouse EP3 receptor expressed in CHO cells after 60 mins by liquid scintillation counting. The assay is classed as cell-based. Put shortly:
as §1

Assay [5] deals with T4, Thromboxane A2 receptor (Homo sapiens, UniProt P21731).
T4 sequence (P21731 whole entry): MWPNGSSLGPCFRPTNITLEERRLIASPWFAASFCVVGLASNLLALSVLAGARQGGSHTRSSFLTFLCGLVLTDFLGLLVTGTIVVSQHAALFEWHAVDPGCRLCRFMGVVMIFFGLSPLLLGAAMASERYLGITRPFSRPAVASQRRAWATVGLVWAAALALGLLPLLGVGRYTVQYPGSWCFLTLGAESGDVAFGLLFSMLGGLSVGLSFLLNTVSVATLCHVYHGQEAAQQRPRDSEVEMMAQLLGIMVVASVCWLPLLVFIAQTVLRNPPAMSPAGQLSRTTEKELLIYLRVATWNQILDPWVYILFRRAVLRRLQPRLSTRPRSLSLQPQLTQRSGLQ
Briefly: Displacement of [3H]-SQ29548 from human TP receptor expressed in CHO cells after 30 mins by liquid scintillation counting. It counts as cell-based. Put shortly:
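Membranes from CHO cells expressing hTP were incubated with 5.0 nM [³H]-SQ29548 and compounds at various concentrations. Buffer was 10 mM Tris–HCl pH 7.5 with 100 mM NaCl, for 30 min at room temperature. Samples were filtered on GF/B, washed with the same buffer, dried 60 min at 60 °C and scintillation counted. Nonspecific binding was set with excess unlabeled SQ29548.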

Assay [6] has as its target Prostaglandin E2 receptor EP2 subtype (Mus musculus, UniProt Q62053). Briefly: Displacement of [3H]-PGE2 from mouse EP2 receptor expressed in CHO cells after 60 mins by liquid scintillation counting. The assay is classed as cell-based. Put shortly:
as §1

Assay [7] addresses Prostaglandin E2 receptor EP4 subtype (Mus musculus, UniProt P32240). The experiment in a line: Displacement of [3H]-PGE2 from mouse EP4 receptor expressed in CHO cells after 60 mins by liquid scintillation counting. It counts as cell-based. Put shortly:
as §1

The target in assay [8] is Prostaglandin F2-alpha receptor (Mus musculus, UniProt P43117). The experiment in a line: Displacement of [3H]-PGF2-alpha from mouse FP receptor expressed in CHO cells after 60 mins by liquid scintillation counting. The assay is classed as cell-based. Put shortly:
as §1

For assay [9], the target named is T2, Prostaglandin D2 receptor. The experiment in a line: Displacement of [3H]-PGD2 from mouse DP receptor expressed in CHO cells after 20 mins by liquid scintillation counting. It counts as cell-based. Put shortly: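 Membranes from CHO cells stably expressing mDP were incubated with 2.5 nM [³H]PGD₂ and compounds at various concentrations. Buffer was 25 mM HEPES–NaOH pH 7.4 with 1 mM EDTA, 5 mM MgCl₂ and 10 mM MnCl₂, for 20 min at room temperature. Samples were filtered on GF/B and washed with Tris–HCl pH 7.4, NaCl, 0.01% BSA. Filters were dried 60 min at 60 °C and read by scintillation counting. Nonspecific binding was set with excess unlabeled PGD₂.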

Assay [10] concerns Cavia porcellus. The experiment in a line: Inhibition of OVA-induced vascular permeability in guinea pig conjunctiva at 3 mg/kg, po administered 1 hr before antigen challenge measured after 30 mins. It counts as functional. Put shortly: (§2)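 Male Hartley guinea pigs were sensitized i.p. with OVA (1 mg) plus inactivated Bordetella pertussis. Two weeks later they were challenged with topical OVA (1%, 20 µL/eye), followed at once by Evans blue (20 mg/kg iv). Compound was given orally 1 h before challenge. After 30 min, conjunctiva was removed and extracted in DMF at 37 °C. Dye was read at 620 nm against a standard curve.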

For assay [11], the system named is Cavia porcellus. Briefly: Inhibition of OVA-induced vascular permeability in guinea pig conjunctiva at 1 mg/kg, po administered 1 hr before antigen challenge measured after 30 mins. It counts as functional. Put shortly:
as §2

The values below come from ChEMBL document CHEMBL1811829, “Discovery of selective indole-based prostaglandin D₂ receptor antagonist” (Bioorg Med Chem, 2011).

Each structure is given as a SMILES string.

Chain of Prostaglandin E2 receptor EP4 subtype (P32240 whole entry): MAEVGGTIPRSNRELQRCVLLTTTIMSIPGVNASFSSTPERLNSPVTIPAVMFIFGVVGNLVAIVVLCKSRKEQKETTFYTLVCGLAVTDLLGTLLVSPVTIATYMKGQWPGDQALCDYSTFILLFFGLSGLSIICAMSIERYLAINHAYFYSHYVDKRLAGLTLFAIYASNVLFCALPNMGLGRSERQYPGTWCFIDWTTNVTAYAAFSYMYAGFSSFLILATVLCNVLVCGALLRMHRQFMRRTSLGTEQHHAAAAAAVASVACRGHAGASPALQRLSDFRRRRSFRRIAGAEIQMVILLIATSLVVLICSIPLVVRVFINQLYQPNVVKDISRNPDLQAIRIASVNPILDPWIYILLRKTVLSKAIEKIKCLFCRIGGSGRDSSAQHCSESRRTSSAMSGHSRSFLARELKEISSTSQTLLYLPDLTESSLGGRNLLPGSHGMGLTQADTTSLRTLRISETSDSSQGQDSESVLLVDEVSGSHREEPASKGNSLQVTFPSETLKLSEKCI
Chain of Prostacyclin receptor (P43119 whole entry): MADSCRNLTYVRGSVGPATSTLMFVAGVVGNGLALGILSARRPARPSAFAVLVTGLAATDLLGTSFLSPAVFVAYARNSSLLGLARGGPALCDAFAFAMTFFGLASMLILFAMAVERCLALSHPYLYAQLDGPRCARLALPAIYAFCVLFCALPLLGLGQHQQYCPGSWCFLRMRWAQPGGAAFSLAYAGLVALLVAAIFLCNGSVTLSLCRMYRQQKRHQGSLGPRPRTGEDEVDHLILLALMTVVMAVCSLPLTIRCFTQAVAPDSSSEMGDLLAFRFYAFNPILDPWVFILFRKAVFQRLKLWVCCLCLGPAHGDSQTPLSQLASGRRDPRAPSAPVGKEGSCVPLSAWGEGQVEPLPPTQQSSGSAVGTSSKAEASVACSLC
Chain of Prostaglandin E2 receptor EP2 subtype (Q62053 whole entry): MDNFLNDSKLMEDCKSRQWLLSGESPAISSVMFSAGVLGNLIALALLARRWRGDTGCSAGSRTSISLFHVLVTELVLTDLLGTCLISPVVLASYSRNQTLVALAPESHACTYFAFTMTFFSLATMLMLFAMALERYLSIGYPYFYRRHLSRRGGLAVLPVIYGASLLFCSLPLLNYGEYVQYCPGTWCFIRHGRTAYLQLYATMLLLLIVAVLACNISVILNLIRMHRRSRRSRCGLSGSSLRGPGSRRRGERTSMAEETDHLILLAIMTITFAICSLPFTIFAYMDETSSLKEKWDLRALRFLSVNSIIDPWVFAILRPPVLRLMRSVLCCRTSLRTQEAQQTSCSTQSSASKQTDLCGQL
Chain of Prostaglandin F2-alpha receptor (P43117 whole entry): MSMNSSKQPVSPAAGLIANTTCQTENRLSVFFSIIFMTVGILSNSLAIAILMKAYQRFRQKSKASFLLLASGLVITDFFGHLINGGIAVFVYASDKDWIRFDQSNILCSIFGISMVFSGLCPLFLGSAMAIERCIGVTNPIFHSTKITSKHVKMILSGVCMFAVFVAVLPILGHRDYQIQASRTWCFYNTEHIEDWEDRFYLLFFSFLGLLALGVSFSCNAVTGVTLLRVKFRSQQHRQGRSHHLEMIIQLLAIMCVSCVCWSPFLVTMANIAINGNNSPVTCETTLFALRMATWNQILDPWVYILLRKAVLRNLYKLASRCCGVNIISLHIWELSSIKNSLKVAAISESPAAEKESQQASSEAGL

As to `Cc1ccc2c(c1)c(CC(=O)O)c(C)n2C(=O)c1ccc(OC[C@@H]2CN(C)c3ccccc3O2)cc1`, the Ki in assay [1] is 1100 nM; in assay [2], 5200 nM; in assay [4], 2800 nM; in [5], more than 10000 nM; in assay [6] it was 340 nM; in assay [7] it was 3600 nM. The inhibition constant (Ki) in assay [8] was 1700 nM; in assay [9], 28 nM. Besides, the 50% inhibitory concentration (IC50) in [3] was determined as 4.3 nM.

With `Cc1c(CC(=O)O)c2cc(F)ccc2n1C(=O)c1ccc(OC[C@@H]2CN(C)c3ccccc3O2)cc1`, the Ki was 320 nM in assay [1]; more than 10000 nM in assay [2]; 1900 nM in assay [4]; more than 10000 nM in [5]; 250 nM in assay [6]; more than 10000 nM in assay [7]. For the same molecule, the Ki in [8] worked out at 1700 nM; in assay [9], 5.7 nM. Also, the concentration for half-maximal inhibition (IC50) in assay [3] is 1.8 nM.

In the case of `Cc1cc(OC[C@@H]2CN(C)c3ccccc3O2)ccc1C(=O)n1c(C)c(CC(=O)O)c2ccccc21`, the inhibition constant Ki in assay [1] was 130 nM; in [2] it was 2900 nM; in assay [4], 3600 nM; in assay [6], 500 nM; in assay [7], more than 10000 nM; in assay [8], 2600 nM. The Ki in [9] was determined as 3.5 nM. Also, the half-inhibitory concentration (IC50) in [3] was 1.1 nM; in assay [5], more than 10000 nM. This molecule displayed an inhibition in vivo at 3 mg/kg in assay [10] of 29%.

Regarding `Cc1c(CC(=O)O)c2ccccc2n1C(=O)c1ccc(OC[C@@H]2CN(C)c3ccccc3O2)cc1Cl`, the inhibitory constant (Ki) in assay [1] was 92 nM; in assay [2], more than 10000 nM; in assay [4] it was more than 10000 nM; in [6], 600 nM; in assay [7] it was more than 10000 nM; in assay [9], 4.4 nM. Further, the half-inhibitory concentration (IC50) in [3] is 2.2 nM. Moreover, testing at 3 mg/kg in assay [10] gave an inhibition in vivo of 48%.

With `Cc1c(CC(=O)O)c2cc(F)ccc2n1C(=O)c1ccc(OC[C@@H]2CN(C)c3ccccc3O2)cc1Cl`, the inhibition constant Ki in assay [1] is 200 nM; in assay [2] it was more than 10000 nM; in assay [4] it was 3200 nM; in [6], 370 nM; in assay [7], 4100 nM; in assay [8], 1200 nM. The affinity in assay [9], expressed as Ki, was 5.2 nM. The 50% inhibitory concentration (IC50) in [3] is 1.6 nM; in assay [5] it was more than 10000 nM. The inhibition in vivo at 3 mg/kg in assay [10] worked out at 52%.

In the case of `CCN1c2ccccc2C[C@@H]1COc1ccc(C(=O)n2c(C)c(CC(=O)O)c3ccccc32)c(C)c1`, the Ki was 2200 nM in [1]; more than 10000 nM in [2]; 2800 nM in [4]; 2700 nM in assay [6]; 1600 nM in assay [7]; 1400 nM in assay [8]. The Ki in assay [9] was 4.8 nM. The IC50 in [3] stood at 2.2 nM; in assay [5] it was 7600 nM. Besides, testing at 1 mg/kg in assay [11] gave an inhibition in vivo of 42%.

In the case of `Cc1cc2c(CC(=O)O)cccc2n1C(=O)c1ccc(OC[C@@H]2CN(C)c3ccccc3O2)cc1`, the inhibition constant (Ki) in assay [1] is 37 nM; in assay [5], 260 nM; in [7] it was more than 10000 nM; in assay [8], 3100 nM; in [9] it was 16 nM. Besides, the IC50 in assay [3] came out at 2.4 nM. Also, the inhibition in vivo at 1 mg/kg in assay [11] worked out at 23%. Also, the inhibition in vivo at 3 mg/kg in [10] amounted to 41%.
